Screening data: PubChem BioAssay, several laboratories
Sampled rows, rich in hits. Any-hit rate of the full collection: about 7.2%.
M1 ag – M1 muscarinic receptor agonists, primary screen, CHO-M1 cells, Fluo-4 calcium, agonist mode; B-score at 10 µM; Muscarinic acetylcholine receptor M1; hit rate 3% among 64,000; Fluo-4 calcium fluorescence; hits give high values;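 active = fluorescence rise, raw or as B-score row- and column-corrected plate score, outside the 99.7% band of its plate's samples, either direction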
D1 allo mod – D1 CRE-luciferase signal change, two-sided – cell-based, HEK293 D1, dopamine EC30, D1 allosteric modulator project, primary screen. dopamine EC30 potentiation; actives deviate in either direction. B-score at 10 µM. hit rate 5.9% among 58,000. AID 641, 2007;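 active = luminescence count or its row- and column-corrected plate score outside the 99.7% band of the plate's sample wells, on either side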
DAT uptake mod – changed hDAT dopamine uptake under cocaine IC80, either direction, primary screen, cocaine antagonist project, cell-based, LLC-PK1 hDAT, [14C]-dopamine uptake, MLSMR; B-score at 10 µM; hit rate 1.3% among 110,000; Sodium-dependent dopamine transporter (Homo sapiens), Q01959; LLC-PK1 hDAT cells, [14C]-dopamine uptake with cocaine IC80; actives deviate in either direction;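 active = Z score or B-score, a plate-position-corrected score, falls beyond the plate's 99.7% confidence bounds, in either direction; inactive = both scores lie inside the 99.7% bounds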;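 note: scored against the spread of the other compound wells on the same plate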
M1 antagonist – antagonists of rat M1 muscarinic receptor. CHO-M1 cells, Fluo-4 calcium, ACh EC80 antagonist mode; hits give low values. Muscarinic acetylcholine receptor M1 (Rattus norvegicus), P08482. hit rate 3.4% among 64,000. B-score at 10 µM;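 active = calcium fluorescence response, raw or row-and-column corrected B-score, differing from the plate sample mean either way at a set confidence level, mostly lower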
BAP1 block – inhibitors of BAP1 deubiquitinase, primary screen, biochemical, Ub-AMC fluorescence, kinetic; Ubiquitin carboxyl-terminal hydrolase BAP1 (Homo sapiens), Q92560; recombinant BAP1, Ub-AMC hydrolysis fluorescence kinetic; hits give low values; calls only at 20 µM; hit rate 0.48% among 72,000; AID 436, 2006;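 active = activity remaining at or below 50% of control, provided the compound also passes the data quality filters; inactive = the rest, including low values that fail the filters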;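 note: 100% = DMSO wells rate and 0% = substrate alone blank rate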
Target sequence (Q92560 whole entry, looked up): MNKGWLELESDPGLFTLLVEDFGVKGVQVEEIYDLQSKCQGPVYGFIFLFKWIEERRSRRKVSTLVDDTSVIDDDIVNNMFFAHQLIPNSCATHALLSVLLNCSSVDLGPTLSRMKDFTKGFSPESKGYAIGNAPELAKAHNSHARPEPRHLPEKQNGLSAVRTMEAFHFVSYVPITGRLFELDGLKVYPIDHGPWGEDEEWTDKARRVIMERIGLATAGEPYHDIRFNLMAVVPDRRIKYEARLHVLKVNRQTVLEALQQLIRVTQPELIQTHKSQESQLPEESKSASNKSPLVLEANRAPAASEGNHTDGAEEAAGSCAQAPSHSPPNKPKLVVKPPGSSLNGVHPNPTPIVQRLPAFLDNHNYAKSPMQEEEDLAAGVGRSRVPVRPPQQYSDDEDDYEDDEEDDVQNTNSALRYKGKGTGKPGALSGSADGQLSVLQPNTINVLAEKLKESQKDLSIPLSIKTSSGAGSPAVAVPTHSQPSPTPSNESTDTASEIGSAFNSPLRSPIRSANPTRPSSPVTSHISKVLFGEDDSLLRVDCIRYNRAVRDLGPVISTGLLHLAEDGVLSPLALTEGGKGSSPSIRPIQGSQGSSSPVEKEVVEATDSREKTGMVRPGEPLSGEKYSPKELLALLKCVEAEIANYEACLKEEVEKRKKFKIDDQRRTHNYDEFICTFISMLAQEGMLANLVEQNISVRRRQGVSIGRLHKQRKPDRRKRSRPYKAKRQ
HEK293 NFkB inh – inhibitors of PMA/ionomycin-induced NF-kB reporter, primary screen, antigen receptor NF-kB inhibitor project, cell-based, HEK-293 luciferase reporter, luminescence; HEK-293 NF-kB luciferase reporter; hit rate 0.21% among 62,000; AID 465, 2006; inhibition, % at 3 µM;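 active = inhibition above the mean of all tested compounds plus 3 SD, cut at about 40% in these data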;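 note: 0% = stimulated DMSO wells and 100% = 10 µM reference inhibitor 5653914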
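Signal: luciferase luminescence; Material: HEK-293 cells with stable firefly luciferase reporter driven by four HIV NF-kB elements; Probe or stimulus: PMA with ionomycin; Replication: tested once; Times: 1 h compound pretreatment, then 16 h stimulation at 37 °C, 5% CO2; Benchmarks: DMSO and 10 µM reference inhibitor; Evaluation: per-plate % inhibition versus controls.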
* = called active by the depositor; i = inactive; · = no result given.

SMILES	M1 ag	D1 allo mod	DAT uptake mod	M1 antagonist	BAP1 block	HEK293 NFkB inh
O=C1Nc2cc(Cl)cnc2N2CCCC12 (stereo not given)	13*	0.029	0.22	-0.034	i	-3
CCOc1ccccc1N(CC(=O)N1CCCCCC1)S(C)(=O)=O	0.11	-3.8*	0.059	1.4	i	0
Clc1ccc(-c2nn3c(-c4cccc(Cl)c4)nnc3s2)cc1	0.0064	·	·	0.28	·	·
C/C(=N\NC(=O)C1CCCN(S(=O)(=O)c2ccccc2)C1)c1cccnc1 (stereo not given)	·	·	2.4*	·	·	·
COc1cccc(-c2ccc(=O)n(CC(=O)Nc3cc4c(cc3NC(C)=O)OCCO4)n2)c1	-0.64	-0.33	0.45	0.75	i	19
COc1cccc(-c2ccc(=O)n(CC(=O)Nc3ccc(C(=O)N4CCCC4)cc3)n2)c1	·	·	2.9*	·	·	·
C=CCc1ccccc1OCC(O)CN1CCN(c2ccccc2F)CC1 (stereo not given)	-0.58	-4.6*	-0.14	0.13	i	-18
COc1ccc(CC(=O)Nc2c3c(nn2-c2cccc(C)c2C)CS(=O)(=O)C3)cc1	-0.39	-0.16	0.93	0.58	i	20
O=C(Nc1nc(-c2ccc(Br)cc2)cs1)c1cc(Cl)ccc1[N+](=O)[O-]	·	·	·	·	i	·
CCOC(=O)c1[nH]c2ccccc2c1NC(=O)CC(C)(C)C	-0.11	0.58	-0.93	0.068	i	24
O=C(COc1ccc(-n2cnnn2)cc1)NC1CCCCC1	-0.065	-0.33	1.6	0.17	i	26
Cc1ccc(-c2nc3sc4c(N)ncnc4c3c3c2CCCC3)cc1	·	·	-4.9*	·	·	·
Nc1ccc2nc(-c3cc(Cl)c(N)c(Cl)c3)[nH]c2c1	·	·	1.1	·	·	·
CCCCCOC(=O)C1=C(C)NC2=C(C(=O)CC(C)(C)C2)C1c1ccc(O)c(OC)c1 (stereo not given)	·	·	·	·	i	·
c1ccc(-c2nc3cnccn3c2Nc2ccc3c(c2)OCCO3)cc1	-0.31	0.56	2.5*	-0.012	i	5
CNC(=O)CSCc1cnn(-c2ccccc2)c1-n1cccc1	·	·	-0.46	·	·	·
O=c1oc2ccc(Br)cc2cc1-c1nc2sc3c(c2c(=O)[nH]1)CCCC3	·	·	·	·	i	·
COC(=O)c1cn(-c2ccccc2)nc1-c1ccncc1	·	·	1.8*	·	·	·
Cc1nn(Cc2ccccc2)c(Cl)c1C(=O)OCc1nnc(-c2ccc(Cl)cc2)o1	2.1	0.3	2.6*	-1.3	·	13
CCCCCn1c(N2CCN(Cc3ccccc3)CC2)nc2c1c(=O)[nH]c(=O)n2C	0.75	1.5	3*	-1.1	i	16
O=C(Oc1ccc2c(=O)c(Oc3ccccc3Br)c(C(F)(F)F)oc2c1)c1ccco1	·	·	·	·	i	·
CCOC(=O)N1CCN(C(=O)c2ccc(Cn3c(=S)[nH]c4cc5c(cc4c3=O)OCO5)cc2)CC1	1.4	-4.1*	-1.3	-0.14	i	15
COc1ccc(NC2=C(Cl)C(=O)N(c3ccc(Br)cc3)C2=O)cc1	·	·	·	·	i	·
Cc1ccc2nc3c(cc2c1)c(NC(=O)c1cccnc1)nn3C	0.45	-4.4*	-0.13	-0.29	i	-1
Cc1cccc(C)c1Nc1nc2ccccc2o1	-1	0.72	0.074	-0.31	i	15
SMILES	M1 ag	D1 allo mod	DAT uptake mod	M1 antagonist	BAP1 block	HEK293 NFkB inh
CCn1c(=O)cc(OCC(=O)N(C)C2CCCCC2)c2ccccc21	0.045	·	2.4*	-0.0094	i	14
CCn1c(NC2CCCCC2)nc2ccccc21	-0.55	-3.4*	0.41	-1.2	i	-5
O=C(C1CCCN(Cc2ccccc2)C1)N1CCCCC1 (stereo not given)	·	·	-0.89	·	·	·
CCOc1ccc(C2CC(c3cccc(OC)c3OC)n3nnnc3N2)cc1Cl (stereo not given)	-0.69	·	-4.3*	0.92	i	-8
COc1cc2ccccc2cc1C(=O)Nc1cccnc1	0.54	·	0.71	2	i	-20
CSCCC(NS(=O)(=O)c1ccc(Cl)cc1)C(=O)OCC(=O)NC1CCCCC1 (stereo not given)	·	·	3.2*	·	·	·
Cc1c(NC(=O)C(C)N2CC(C)OC(C)C2)c(=O)n(-c2ccccc2)n1C (stereo not given)	-0.082	-0.39	-1.6	1.8*	i	18
Cc1nn(-c2ccccc2)c(C)c1C(=O)OCC(=O)N1CC(=O)Nc2ccccc21	-0.15	-0.37	·	0.33	i	2
CCCn1c(SCC(=O)N2CCN(c3ccc(OC)cc3)CC2)nc2c1c(=O)n(C)c(=O)n2C	9.6*	-5.2*	-0.68	-0.45	i	7
O=C(O)c1c2c(nc3ccc(S(=O)(=O)N4CCC(C(=O)NC5CCCC5)CC4)cc13)CCCCC2	-2.3*	·	-1.2	0.033	i	6
Cc1nc2ccccn2c1-c1csc(NCc2ccco2)n1	8	-3.3*	-0.42	-0.45	i	10
COc1ccc(/C=N/OCC(=O)N2CC3(C)CC2CC(C)(C)C3)cc1OC (stereo not given)	·	·	2.8*	·	·	·
Cc1ccc(-c2noc(CCCC(=O)N3CCOCC3)n2)cc1	-0.55	-0.093	-0.25	-0.46	i	16
CCC(C)(C(=O)Nc1ccc2c(c1)OCCO2)N(C(C)=O)c1ccc(C(N)=O)cc1 (stereo not given)	-0.075	-0.13	-2.8*	0.65	i	21
COc1cc(C2C(C(=O)OC3CCCCC3)=C(C)NC3=C2C(=O)CC(C)(C)C3)cc(OC)c1OC (stereo not given)	·	·	·	·	i	·
COCCCNS(=O)(=O)c1ccc2c(c1)OCCO2	·	1.5	0.43	·	i	6
Cc1cc(C)nc(NC(=O)c2c(-c3c(Cl)cccc3Cl)noc2C)n1	0.1	-0.11	-2.9*	0.24	i	12
O=C(CC(c1ccc(F)cc1)c1ccco1)N1CCOCC1 (stereo not given)	-0.74	-0.12	·	0	i	15
CCOc1ccc(CCNC(=O)CCn2cccc2)cc1OCC	-0.2	2.5	-4.3*	-0.25	i	3
O=C(/C=C\Nc1cccc(F)c1)c1ccc2c(c1)OCO2	0.6	-6.9*	1.7	-0.83	i	-29
O=C(Nc1sc2c(c1C(=O)Nc1ccc(Cl)cc1)CCCC2)c1ccc([N+](=O)[O-])cc1	·	·	·	·	i	·
O=C(Cn1c2ccccc2c(=O)c2ccccc21)Nc1ccc(OCc2ccccc2)cc1	·	·	·	·	i	·
O=C(c1ccccc1Cl)N1CCCC(c2nc3c(nnn3Cc3ccccc3)c(=O)[nH]2)C1 (stereo not given)	-0.22	1.4	1.8	-0.34	i	19
N#Cc1c(N)c(C#N)c(-c2ccc3c(c2)OCO3)c2c1CCCC2	0.0041	-0.77	-0.00036	-0.44	·	17
CS(=O)(=O)c1ncn(-c2ccccc2)n1	·	·	·	·	i	·
CCOC(=O)C1CCCN(C(=O)C(C)Oc2ccc(Cl)cc2Cl)C1 (stereo not given)	4.5*	0.14	0.31	0.14	i	16
CN1CCN(S(=O)(=O)c2ccc(NC(=O)c3ccc(F)cc3)cc2)CC1	0.2	-1.4	0.55	3.5*	i	6
